From ChEMBL document CHEMBL4043093, “2-Oxo-3, 4-dihydropyrimido[4, 5-d]pyrimidinyl derivatives as new irreversible pan fibroblast growth factor receptor (FGFR) inhibitors” (Eur J Med Chem, 2017)

What was measured:
[1] = target: Mitogen-activated protein kinase kinase kinase 4 (Homo sapiens) (UniProt Q9Y6R4); experiment: Inhibition of wild-type human partial length MAP3K4 (G1319 to E1608 residues) expressed in Escherichia coli BL21 assessed as residual activity at 1000 nM after 30 mins by Kinomescan method relative to control
[2] = target: Proto-oncogene tyrosine-protein kinase ROS (Homo sapiens) (UniProt P08922); experiment: Inhibition of wild-type human partial length ROS1 (A1921 to N2240 residues) expressed in Escherichia coli BL21 assessed as residual activity at 1000 nM after 30 mins by Kinomescan method relative to control
[3] = target: Serine/threonine-protein kinase haspin (Homo sapiens) (UniProt Q8TF76); experiment: Inhibition of wild-type human partial length HASPIN (I452 to K798 residues) expressed in HEK293 cells assessed as residual activity at 1000 nM after 30 mins by Kinomescan method relative to control; format: cell-based
[4] = target: Macrophage colony-stimulating factor 1 receptor (Homo sapiens) (UniProt P07333); experiment: Inhibition of wild-type human partial length CSF1R (I564 to S939 residues) expressed in Escherichia coli BL21 assessed as residual activity at 1000 nM after 30 mins by Kinomescan method relative to control
[5] = target: Ribosomal protein S6 kinase alpha-6 (Homo sapiens) (UniProt Q9UK32); experiment: Inhibition of wild-type human partial length C-terminal RSK4 kinase domain 2 (I401 to Y711 residues) expressed in Escherichia coli BL21 assessed as residual activity at 1000 nM after 30 mins by Kinomescan method relative to control
[6] = test system: Phosphatidylinositol 4,5-bisphosphate 3-kinase catalytic subunit alpha isoform (Homo sapiens), P42336 [E542K]; experiment: Inhibition of human partial length PIK3CA E542K mutant (R108 to N1068 residues) expressed in HEK293 cells assessed as residual activity at 1000 nM after 30 mins by Kinomescan method relative to control; format: cell-based
Method in brief: (§1)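 KINOMEscan binding panel of 456 kinases, with the test compound at a single concentration of 1 µM. Read-out is Percent Control.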

[7] = test system: Epidermal growth factor receptor (Homo sapiens), P00533 [UNDEFINED MUTATION]; experiment: Inhibition of human partial length EGFR S752-I759del mutant expressed in Escherichia coli BL21 assessed as residual activity at 1000 nM after 30 mins by Kinomescan method relative to control; method in brief: as §1
[8] = target: PDGFRB (platelet-derived growth factor receptor beta) (Homo sapiens, UniProt P09619); experiment: Inhibition of wild-type human partial length PDGFRB (V582 to Y1009 residues) expressed in Escherichia coli BL21 assessed as residual activity at 1000 nM after 30 mins by Kinomescan method relative to control; details: read-out: Activity
[9] = target: Phosphatidylinositol 3-kinase C2 domain-containing subunit gamma (Homo sapiens) (UniProt O75747); experiment: Inhibition of wild-type human partial length PIK3C2G (M1 to I1446 residues) expressed in HEK293 cells assessed as residual activity at 1000 nM after 30 mins by Kinomescan method relative to control; format: cell-based
[10] = target: Mitogen-activated protein kinase kinase kinase 15 (Homo sapiens) (UniProt Q6ZN16); experiment: Inhibition of wild-type human partial length MAP3K15 (T625 to L932 residues) expressed in HEK293 cells assessed as residual activity at 1000 nM after 30 mins by Kinomescan method relative to control; format: cell-based
[11] = target: Dual specificity mitogen-activated protein kinase kinase 1 (Homo sapiens) (UniProt Q02750); experiment: Inhibition of wild-type human full length MEK1 (M1 to V393 residues) expressed in HEK293 cells assessed as residual activity at 1000 nM after 30 mins by Kinomescan method relative to control; format: cell-based
Method in brief: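 Single-concentration screen at 1 µM across a 456-kinase KINOMEscan panel. The read-out is Percent Control for each kinase.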

[12] = target: Cyclin-dependent kinase 3 (Homo sapiens) (UniProt Q00526); experiment: Inhibition of wild-type human full length CDK3 (M1 to H305 residues) expressed in Escherichia coli BL21 assessed as residual activity at 1000 nM after 30 mins by Kinomescan method relative to control
Method in brief: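 Single-point screen at a fixed 1 µM, run within a 456-kinase DiscoveRx KINOMEscan panel. Each kinase's read-out is Percent Control, i.e. signal relative to a control without compound. Hits were scored by a Percent Control < 35 cut-off, and an S(35) selectivity score was calculated across the non-mutant kinases.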

[13] = target: Protein kinase C delta type (Homo sapiens) (UniProt Q05655); experiment: Inhibition of wild-type human partial length PRKCD (Q328 to D676 residues) expressed in Escherichia coli BL21 assessed as residual activity at 1000 nM after 30 mins by Kinomescan method relative to control
[14] = target: Leucine-rich repeat serine/threonine-protein kinase 2 (Homo sapiens) (UniProt Q5S007); experiment: Inhibition of wild-type human partial length LRRK2 (H970 to E2527 residues) expressed in HEK293 cells assessed as residual activity at 1000 nM after 30 mins by Kinomescan method relative to control; format: cell-based
[15] = target: Calcium/calmodulin-dependent protein kinase kinase 2 (Homo sapiens) (UniProt Q96RR4); experiment: Inhibition of wild-type human partial length CAMKK2 (D65 to V471 residues) expressed in Escherichia coli BL21 assessed as residual activity at 1000 nM after 30 mins by Kinomescan method relative to control
Homo sapiens = species on record: Homo sapiens; experiment: Inhibition of human partial length FLT3 ITD/F691L double mutant expressed in Escherichia coli BL21 assessed as residual activity at 1000 nM after 30 mins by Kinomescan method relative to control; method in brief: as §1
[16] = target: Phosphatidylinositol 4-phosphate 5-kinase type-1 alpha (Homo sapiens) (UniProt Q99755); experiment: Inhibition of wild-type human full length PIP5K1A (M1 to H562 residues) expressed in Escherichia coli BL21 assessed as residual activity at 1000 nM after 30 mins by Kinomescan method relative to control
Method in brief: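 Single-concentration screen at 1 µM against a 456-kinase panel (KINOMEscan). Read-out is Percent Control for each kinase. Across the 403 non-mutant kinases, an S(35) selectivity score was derived as the fraction of kinases with Percent Control < 35.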

[17] = target: Membrane-associated tyrosine- and threonine-specific cdc2-inhibitory kinase (Homo sapiens) (UniProt Q99640); experiment: Inhibition of wild-type human partial length PKMYT1 (A88 to G366 residues) expressed in Escherichia coli BL21 assessed as residual activity at 1000 nM after 30 mins by Kinomescan method relative to control
[18] = test system: eIF-2-alpha kinase GCN2 (Homo sapiens), Q9P2K8 [S808G]; experiment: Inhibition of wild-type human partial length GCN2 kinase domain 2 (R585 to T1018 residues) S808G mutant expressed in Escherichia coli BL21 assessed as residual activity at 1000 nM after 30 mins by Kinomescan method relative to control
[19] = target: Serine/threonine-protein kinase tousled-like 2 (Homo sapiens) (UniProt Q86UE8); experiment: Inhibition of wild-type human partial length TLK2 (E424 to N749 residues) expressed in Escherichia coli BL21 assessed as residual activity at 1000 nM after 30 mins by Kinomescan method relative to control
Sequence of Serine/threonine-protein kinase tousled-like 2 (Homo sapiens) (Q86UE8 whole entry, looked up, the tested form may be a part): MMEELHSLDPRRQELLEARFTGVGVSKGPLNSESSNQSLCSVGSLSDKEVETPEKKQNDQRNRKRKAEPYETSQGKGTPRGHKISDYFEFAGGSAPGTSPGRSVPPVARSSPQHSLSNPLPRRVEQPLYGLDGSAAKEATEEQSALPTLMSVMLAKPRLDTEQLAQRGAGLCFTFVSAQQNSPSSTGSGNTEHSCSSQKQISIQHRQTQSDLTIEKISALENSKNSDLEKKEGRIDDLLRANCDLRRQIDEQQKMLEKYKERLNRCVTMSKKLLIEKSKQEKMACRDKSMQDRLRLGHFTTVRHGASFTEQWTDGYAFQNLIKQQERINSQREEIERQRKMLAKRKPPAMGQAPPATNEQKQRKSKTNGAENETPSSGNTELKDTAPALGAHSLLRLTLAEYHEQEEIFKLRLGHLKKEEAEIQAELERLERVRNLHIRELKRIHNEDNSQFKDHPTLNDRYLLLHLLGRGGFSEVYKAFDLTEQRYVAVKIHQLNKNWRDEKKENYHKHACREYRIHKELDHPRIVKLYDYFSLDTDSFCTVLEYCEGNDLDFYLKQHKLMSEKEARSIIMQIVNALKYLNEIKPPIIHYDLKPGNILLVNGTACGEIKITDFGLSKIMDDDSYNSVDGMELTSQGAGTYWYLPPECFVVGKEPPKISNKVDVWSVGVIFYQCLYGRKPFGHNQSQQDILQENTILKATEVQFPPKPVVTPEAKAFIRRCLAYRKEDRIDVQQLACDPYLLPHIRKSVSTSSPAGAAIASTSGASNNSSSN

Sequence of eIF-2-alpha kinase GCN2 (Homo sapiens), Q9P2K8 [S808G] (Q9P2K8 whole entry S808G, the tested form may be a part): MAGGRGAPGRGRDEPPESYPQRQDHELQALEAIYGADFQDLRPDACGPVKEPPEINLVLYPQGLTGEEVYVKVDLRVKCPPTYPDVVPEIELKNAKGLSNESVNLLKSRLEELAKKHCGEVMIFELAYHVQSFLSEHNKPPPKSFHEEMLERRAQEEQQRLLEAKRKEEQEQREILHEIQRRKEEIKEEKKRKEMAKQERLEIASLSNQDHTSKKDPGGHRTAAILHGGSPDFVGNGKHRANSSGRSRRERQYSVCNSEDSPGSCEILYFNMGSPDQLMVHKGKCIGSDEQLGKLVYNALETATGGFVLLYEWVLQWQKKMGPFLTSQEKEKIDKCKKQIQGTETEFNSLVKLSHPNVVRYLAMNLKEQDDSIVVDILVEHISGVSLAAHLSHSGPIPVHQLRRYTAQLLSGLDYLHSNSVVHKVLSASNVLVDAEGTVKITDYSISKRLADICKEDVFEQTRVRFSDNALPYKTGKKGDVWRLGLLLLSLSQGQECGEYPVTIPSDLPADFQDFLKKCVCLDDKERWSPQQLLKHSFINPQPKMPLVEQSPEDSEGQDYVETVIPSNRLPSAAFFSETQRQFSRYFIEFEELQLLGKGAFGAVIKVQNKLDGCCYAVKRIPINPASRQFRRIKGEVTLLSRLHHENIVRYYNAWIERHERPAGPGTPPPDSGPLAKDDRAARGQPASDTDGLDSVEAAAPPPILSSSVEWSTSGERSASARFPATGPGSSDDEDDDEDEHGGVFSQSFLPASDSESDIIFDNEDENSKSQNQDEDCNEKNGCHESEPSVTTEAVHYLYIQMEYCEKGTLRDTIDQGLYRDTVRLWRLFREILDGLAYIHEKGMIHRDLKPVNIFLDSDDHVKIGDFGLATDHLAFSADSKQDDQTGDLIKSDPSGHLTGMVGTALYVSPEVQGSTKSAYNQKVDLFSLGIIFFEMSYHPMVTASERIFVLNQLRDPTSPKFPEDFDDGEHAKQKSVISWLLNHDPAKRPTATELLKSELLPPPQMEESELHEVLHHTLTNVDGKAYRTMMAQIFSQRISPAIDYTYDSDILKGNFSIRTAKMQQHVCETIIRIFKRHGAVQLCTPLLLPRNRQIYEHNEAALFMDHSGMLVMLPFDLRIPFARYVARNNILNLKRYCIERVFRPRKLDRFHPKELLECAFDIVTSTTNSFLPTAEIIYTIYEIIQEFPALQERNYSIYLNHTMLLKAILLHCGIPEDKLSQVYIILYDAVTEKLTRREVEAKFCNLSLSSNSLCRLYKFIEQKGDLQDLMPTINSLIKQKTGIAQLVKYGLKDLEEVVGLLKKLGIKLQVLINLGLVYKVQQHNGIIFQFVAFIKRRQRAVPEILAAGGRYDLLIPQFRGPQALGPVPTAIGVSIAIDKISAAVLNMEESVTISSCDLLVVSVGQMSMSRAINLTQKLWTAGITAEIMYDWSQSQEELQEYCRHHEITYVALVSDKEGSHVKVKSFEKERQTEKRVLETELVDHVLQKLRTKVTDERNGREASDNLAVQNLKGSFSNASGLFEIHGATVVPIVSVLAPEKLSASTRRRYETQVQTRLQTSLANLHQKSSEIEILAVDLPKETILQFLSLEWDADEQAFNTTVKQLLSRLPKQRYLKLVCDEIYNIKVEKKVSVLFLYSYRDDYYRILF
Sequence of Ribosomal protein S6 kinase alpha-6 (Homo sapiens) (Q9UK32 whole entry, the tested form may be a part, canonical isoform): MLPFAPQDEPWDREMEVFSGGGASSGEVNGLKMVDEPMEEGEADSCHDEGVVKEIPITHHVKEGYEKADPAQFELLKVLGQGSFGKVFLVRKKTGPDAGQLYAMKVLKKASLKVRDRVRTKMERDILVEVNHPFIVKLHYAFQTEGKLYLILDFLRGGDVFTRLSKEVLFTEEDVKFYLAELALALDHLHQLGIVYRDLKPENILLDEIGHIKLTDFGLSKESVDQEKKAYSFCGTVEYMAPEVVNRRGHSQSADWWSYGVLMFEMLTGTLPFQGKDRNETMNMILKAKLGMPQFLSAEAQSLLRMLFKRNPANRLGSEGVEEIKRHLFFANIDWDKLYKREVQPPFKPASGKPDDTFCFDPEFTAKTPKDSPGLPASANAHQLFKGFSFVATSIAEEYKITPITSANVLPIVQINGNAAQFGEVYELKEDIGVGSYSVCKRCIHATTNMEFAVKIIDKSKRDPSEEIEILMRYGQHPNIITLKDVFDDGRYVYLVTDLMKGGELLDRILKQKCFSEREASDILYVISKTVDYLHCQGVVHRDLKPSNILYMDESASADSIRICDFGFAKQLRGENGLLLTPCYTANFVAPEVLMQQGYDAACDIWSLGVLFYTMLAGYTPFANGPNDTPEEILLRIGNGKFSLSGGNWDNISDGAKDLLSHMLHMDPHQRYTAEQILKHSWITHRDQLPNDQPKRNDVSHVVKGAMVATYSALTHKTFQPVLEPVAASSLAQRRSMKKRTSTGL
Sequence of Calcium/calmodulin-dependent protein kinase kinase 2 (Homo sapiens) (Q96RR4 2-588 limits assumed): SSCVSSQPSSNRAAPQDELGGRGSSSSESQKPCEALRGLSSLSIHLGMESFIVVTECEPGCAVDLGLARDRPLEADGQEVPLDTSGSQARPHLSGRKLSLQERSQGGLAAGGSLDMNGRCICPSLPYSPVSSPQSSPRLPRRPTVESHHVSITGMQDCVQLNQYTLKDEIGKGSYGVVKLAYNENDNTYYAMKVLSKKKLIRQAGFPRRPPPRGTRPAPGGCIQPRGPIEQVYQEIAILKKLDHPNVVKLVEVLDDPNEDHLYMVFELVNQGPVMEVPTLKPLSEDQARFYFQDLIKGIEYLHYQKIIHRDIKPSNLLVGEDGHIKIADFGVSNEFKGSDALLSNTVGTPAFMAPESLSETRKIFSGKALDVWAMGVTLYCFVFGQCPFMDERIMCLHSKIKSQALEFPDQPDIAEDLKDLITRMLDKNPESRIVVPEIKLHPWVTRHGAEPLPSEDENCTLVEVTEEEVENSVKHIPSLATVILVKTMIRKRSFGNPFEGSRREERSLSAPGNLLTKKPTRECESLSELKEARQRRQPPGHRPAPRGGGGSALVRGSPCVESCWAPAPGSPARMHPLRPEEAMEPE
Sequence of Epidermal growth factor receptor (Homo sapiens), P00533 [UNDEFINED MUTATION] (P00533 whole entry, looked up, stated change not applied, the tested form may be a part): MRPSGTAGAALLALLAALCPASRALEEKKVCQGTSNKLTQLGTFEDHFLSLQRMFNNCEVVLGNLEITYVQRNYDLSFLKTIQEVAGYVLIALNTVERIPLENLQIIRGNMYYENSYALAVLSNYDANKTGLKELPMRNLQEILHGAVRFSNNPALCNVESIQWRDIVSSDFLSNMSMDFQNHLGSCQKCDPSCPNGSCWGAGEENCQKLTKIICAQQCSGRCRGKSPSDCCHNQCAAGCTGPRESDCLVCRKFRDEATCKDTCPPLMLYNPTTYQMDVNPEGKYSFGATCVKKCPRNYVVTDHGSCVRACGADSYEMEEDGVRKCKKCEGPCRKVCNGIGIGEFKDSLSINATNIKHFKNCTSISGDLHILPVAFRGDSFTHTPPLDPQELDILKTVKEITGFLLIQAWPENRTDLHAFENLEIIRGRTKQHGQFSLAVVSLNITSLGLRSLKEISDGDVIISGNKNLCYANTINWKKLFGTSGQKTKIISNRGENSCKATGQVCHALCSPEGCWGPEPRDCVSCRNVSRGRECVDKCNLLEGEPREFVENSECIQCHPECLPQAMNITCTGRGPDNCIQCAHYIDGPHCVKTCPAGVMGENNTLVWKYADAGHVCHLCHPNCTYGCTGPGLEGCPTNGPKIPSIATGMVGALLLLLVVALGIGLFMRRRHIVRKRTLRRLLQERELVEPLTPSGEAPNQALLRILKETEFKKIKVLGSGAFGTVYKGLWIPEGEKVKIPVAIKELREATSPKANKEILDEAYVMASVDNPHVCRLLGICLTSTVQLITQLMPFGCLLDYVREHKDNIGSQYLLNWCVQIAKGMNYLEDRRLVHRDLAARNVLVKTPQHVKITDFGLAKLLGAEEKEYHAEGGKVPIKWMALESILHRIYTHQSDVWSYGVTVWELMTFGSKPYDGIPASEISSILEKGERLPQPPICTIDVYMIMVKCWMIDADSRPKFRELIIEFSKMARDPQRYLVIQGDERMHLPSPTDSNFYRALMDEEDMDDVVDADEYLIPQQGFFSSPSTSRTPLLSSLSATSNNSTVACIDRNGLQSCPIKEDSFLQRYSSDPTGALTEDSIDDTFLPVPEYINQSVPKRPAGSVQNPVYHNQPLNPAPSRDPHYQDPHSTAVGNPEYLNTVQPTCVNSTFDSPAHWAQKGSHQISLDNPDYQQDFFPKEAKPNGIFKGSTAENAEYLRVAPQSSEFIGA

COc1cc(OC)c(Cl)c(N2Cc3cnc(Nc4ccc(F)cc4)nc3N(C3CCN(C(=O)/C=C/CN(C)C)CC3)C2=O)c1Cl
Activity [1]: 46% | Activity [2]: 95% | Activity [3]: 61% | Activity [4]: 0.4% | Activity [5]: 94% | Activity [6]: 86% | Activity [7]: 71% | activity at 0.5 h, 1 µM [8]: 1.5% | Activity [9]: 95% | Activity [10]: 100% | Activity [11]: 100% | Activity [12]: 97% | Activity [13]: 93% | Activity [14]: 100% | Activity [15]: 99% | Activity (Homo sapiens): 90% | Activity [16]: 100% | Activity [17]: 100% | Activity [18]: 46% | Activity [19]: 96%
